Measured values as given in ChEMBL document CHEMBL1126715, “Synthesis and tissue distribution of (m-[125I]iodobenzyl)trozamicol ([125I]MIBT): potential radioligand for mapping central cholinergic innervation” (J Med Chem, 1993).

Key:
Rattus norvegicus [1] = species: Rattus norvegicus; assay: Effect of vesamicol on the accumulation in rat blood in group 1 (n=3); assay type: ADME, organism-based; conditions: in vivo
Rattus norvegicus [2] = species: Rattus norvegicus; assay: Tissue distribution in rat gonads after 30 minutes (n=3); assay type: ADME, organism-based, Gonad; conditions: in vivo, 0.5 h
Summary of the method: (§1)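 Male Wistar rats (200-350 g) under ether anesthesia; radiotracer (3-5 μCi in 0.1 mL 50% aqueous ethanol) given iv. At 5, 30, 60 and 180 min, blood was drawn by cardiac puncture and animals were killed by cardiectomy. Organs were weighed and γ-counted against a 1:100 dilution of the injected dose. Results are given as % injected dose/g tissue; ratios are taken between tissue levels.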

Rattus norvegicus [3] = species: Rattus norvegicus; assay: Tissue distribution in rat gonads after 5 minutes (n=3); assay type: ADME, organism-based, Gonad; conditions: in vivo; summary of the method: as §1
Rattus norvegicus [4] = species: Rattus norvegicus; assay: Tissue distribution in rat heart after 180 minutes (n=3); assay type: ADME, organism-based; conditions: in vivo, 3 h; summary of the method: as §1
Rattus norvegicus [5] = species: Rattus norvegicus; assay: Effect of vesamicol on the accumulation in rat brain in group 1 (n=3); assay type: ADME, organism-based; conditions: in vivo
Summary of the method: (§2)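 Male Wistar rats (n = 4/group) given iv vehicle (100 μL 50% aqueous EtOH) or dl-vesamicol (1.01 μmol/kg); 15 min later iv radiotracer (2.0 μCi in 100 μL 50% aqueous EtOH); killed 30 min post-tracer. Blood by cardiac puncture, organs weighed and γ-counted vs 1:100 injected-dose dilution; % dose/g tissue (range); tissue/blood ratios.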

Rattus norvegicus [6] = species: Rattus norvegicus; assay: Effect of vesamicol on the accumulation in rat brain in group 2 (n=3); assay type: ADME, organism-based; conditions: in vivo
Rattus norvegicus [7] = species: Rattus norvegicus; assay: Effect of vesamicol on the accumulation in rat gonads in group 1 (n=3); assay type: ADME, organism-based; conditions: in vivo
Rattus norvegicus [8] = species: Rattus norvegicus; assay: Effect of vesamicol on the accumulation in rat gonads in group 2 (n=3); assay type: ADME, organism-based; conditions: in vivo; summary of the method: as §2
Rattus norvegicus [9] = species: Rattus norvegicus; assay: Effect of vesamicol on the accumulation in rat heart in group 1 […]; assay type: ADME, organism-based; conditions: in vivo; summary of the method: as §2
Rattus norvegicus [10] = species: Rattus norvegicus; assay: Effect of vesamicol on the accumulation in rat heart in group 2 (n=3); assay type: ADME, organism-based; conditions: in vivo; summary of the method: as §2
Rattus norvegicus [11] = species: Rattus norvegicus; assay: Effect of vesamicol on the accumulation in rat kidney in group 1 (n=3); assay type: ADME, organism-based; conditions: in vivo
Rattus norvegicus [12] = species: Rattus norvegicus; assay: Effect of vesamicol on the accumulation in rat kidney in group 2 (n=3); assay type: ADME, organism-based; conditions: in vivo
Rattus norvegicus [13] = species: Rattus norvegicus; assay: Effect of vesamicol on the accumulation in rat liver in group 1 ([…]); assay type: ADME, organism-based; conditions: in vivo; summary of the method: as §2
Rattus norvegicus [14] = species: Rattus norvegicus; assay: Effect of vesamicol on the accumulation in rat lung in group 1 (n=3); assay type: ADME, organism-based; conditions: in vivo; summary of the method: as §2
Rattus norvegicus [15] = species: Rattus norvegicus; assay: Effect of vesamicol on the accumulation in rat lung in group 2 (n=3); assay type: ADME, organism-based; conditions: in vivo
Rattus norvegicus [16] = species: Rattus norvegicus; assay: Effect of vesamicol on the accumulation in rat muscle in group 1 (n=3); assay type: ADME, organism-based, Muscle tissue; conditions: in vivo; summary of the method: as §2
Rattus norvegicus [17] = species: Rattus norvegicus; assay: Effect of vesamicol on the accumulation in rat muscle in group 2 (n=3); assay type: ADME, organism-based, Muscle tissue; conditions: in vivo; summary of the method: as §2
Rattus norvegicus [18] = species: Rattus norvegicus; assay: Effect of vesamicol on the accumulation in rat spleen in group 1 (n=3); assay type: ADME, organism-based; conditions: in vivo; summary of the method: as §2
Rattus norvegicus [19] = species: Rattus norvegicus; assay: Effect of vesamicol on the accumulation in rat spleen in group 2 (n=3); assay type: ADME, organism-based; conditions: in vivo; summary of the method: as §2
Rattus norvegicus [20] = species: Rattus norvegicus; assay: Effect of vesamicol on the accumulation in rat thyroid in group 1 (n=3); assay type: ADME, organism-based, Thyroid gland; conditions: in vivo; summary of the method: as §2
[21] = Ratio of effect of vesamicol on the accumulation between rat brain and blood in group 1; assay type: ADME, organism-based; summary of the method: as §2
[22] = Ratio of effect of vesamicol on the accumulation between rat brain and blood in group 2; assay type: ADME, organism-based; summary of the method: as §2
[23] = Ratio of effect of vesamicol on the accumulation between rat heart and blood in group 1; assay type: ADME, organism-based; summary of the method: as §2
[24] = Ratio of effect of vesamicol on the accumulation between rat heart and blood in group 2; assay type: ADME, organism-based; summary of the method: as §2
Rattus norvegicus [25] = species: Rattus norvegicus; assay: Ratio of tissue distribution between rat heart and blood after 60 min; assay type: ADME, organism-based; conditions: other tissue, 1 h; summary of the method: as §1
Rattus norvegicus [26] = species: Rattus norvegicus; assay: Ratio of tissue distribution between rat brain and blood after 180 min; assay type: ADME, organism-based; conditions: 3 h
Summary of the method: (§3)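 Male Wistar rats (200-350 g) under ether anesthesia, iv radiotracer (3-5 μCi in 0.1 mL 50% aqueous ethanol). At 5, 30, 60, 180 min blood taken by cardiac puncture, animal killed by cardiectomy; organs weighed, γ-counted against 1:100 injected-dose dilution; % injected dose/g tissue; brain/blood ratio.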

Rattus norvegicus [27] = species: Rattus norvegicus; assay: Ratio of tissue distribution between rat brain and blood after 30 min; assay type: ADME, organism-based; conditions: 0.5 h; summary of the method: as §3
Rattus norvegicus [28] = species: Rattus norvegicus; assay: Ratio of tissue distribution between rat brain and blood after 5 min; assay type: ADME, organism-based; conditions: brain, 5 min; summary of the method: as §3
Rattus norvegicus [29] = species: Rattus norvegicus; assay: Ratio of tissue distribution between rat brain and blood after 60 min; assay type: ADME, organism-based; conditions: 1 h; summary of the method: as §1
[30] = Ratio of tissue distribution between rat heart and blood after 180 min; assay type: ADME, organism-based; summary of the method: as §1
Rattus norvegicus [31] = species: Rattus norvegicus; assay: Ratio of tissue distribution between rat heart and blood after 30 min; assay type: ADME, organism-based; conditions: other tissue, 0.5 h; summary of the method: as §1
Rattus norvegicus [32] = species: Rattus norvegicus; assay: Ratio of tissue distribution between rat heart and blood after 5 min; assay type: ADME, organism-based; conditions: other tissue, 5 min; summary of the method: as §1
Rattus norvegicus [33] = species: Rattus norvegicus; assay: Effect of vesamicol on the accumulation in rat liver in group 2 (n=3); assay type: ADME, organism-based; conditions: in vivo
Rattus norvegicus [34] = species: Rattus norvegicus; assay: Tissue distribution in rat lung after 5 minutes (n=3); assay type: ADME, organism-based; conditions: in vivo; summary of the method: as §1
Rattus norvegicus [35] = species: Rattus norvegicus; assay: Tissue distribution in rat thyroid after 60 minutes (n=3); assay type: ADME, organism-based, Thyroid gland; conditions: in vivo, 1 h; summary of the method: as §1
Rattus norvegicus [36] = species: Rattus norvegicus; assay: Effect of vesamicol on the accumulation in rat blood in group 2 (n=3); assay type: ADME, organism-based; conditions: in vivo; summary of the method: as §2

Compound: O[C@@H]1CCN(Cc2cccc([125I])c2)C[C@H]1N1CCC(c2ccccc2)CC1 (stereo in doubt; (-))
- Dose/g (Rattus norvegicus [1]): 0.11%
- Dose/g (Rattus norvegicus [2]): 0.23%
- Dose/g (Rattus norvegicus [3]): 0.19%
- Dose/g (Rattus norvegicus [4]): 0.5%
- Dose/g (Rattus norvegicus [5]): 0.68%
- Dose/g (Rattus norvegicus [6]): 0.34%
- Dose/g (Rattus norvegicus [7]): 0.15%
- Dose/g (Rattus norvegicus [8]): 0.16%
- Dose/g (Rattus norvegicus [9]): 0.59%
- Dose/g (Rattus norvegicus [10]): 0.3%
- Dose/g (Rattus norvegicus [11]): 2.45%
- Dose/g (Rattus norvegicus [12]): 1.13%
- Dose/g (Rattus norvegicus [13]): 1.91%
- Dose/g (Rattus norvegicus [14]): 2.36%
- Dose/g (Rattus norvegicus [15]): 1.59%
- Dose/g (Rattus norvegicus [16]): 0.18%
- Dose/g (Rattus norvegicus [17]): 0.16%
- Dose/g (Rattus norvegicus [18]): 1.05%
- Dose/g (Rattus norvegicus [19]): 0.8%
- Dose/g (Rattus norvegicus [20]): 2.62%
- Kp [21]: 6.45
- Kp [22]: 5.59
- Kp [23]: 2.75
- Kp [24]: 2.4
- Ratio (Rattus norvegicus [25]): 5.97
- Ratio (Rattus norvegicus [26]): 9.87
- Ratio (Rattus norvegicus [27]): 9.06
- Ratio (Rattus norvegicus [28]): 4.27
- Ratio (Rattus norvegicus [29]): 8.51
- Kp at 3 h [30]: 5.32
- Ratio (Rattus norvegicus [31]): 6.87
- Ratio (Rattus norvegicus [32]): 6.07
- Dose/g (Rattus norvegicus [33]): 1.89%
- Dose/g (Rattus norvegicus [34]): 5.9%
- Dose/g (Rattus norvegicus [35]): 5.87%
- Dose/g (Rattus norvegicus [36]): 0.12%
